Results published in ChEMBL document CHEMBL5303300, “EUbOPEN Chemogenomics Library - Multiplex” (2023).
Several values for one entry are separate records, joined by “and”; a condition that tells them apart may be missing. Equal entries are not always repeated.

Test system: Fibroblast
Experiment: Multiplex assay against human fibroblast
Format: toxicity, cell-based
Details: number of replicates 2
Procedure, shortened: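 Live cells were stained at seeding with Hoechst33342, BioTracker Green Microtubule Cytoskeleton Dye, MitoTracker Red and Annexin V Alexa Fluor 680, then imaged on a CQ1 microscope at 37°C and 5% CO2 after compound addition. CellPathfinder machine-learning gating split cells into Hoechst high-intensity objects or normal cells. Normal cells were split into healthy, pyknosed or fragmented nuclei, and pyknosed cells into mitotic or apoptotic. Tubulin, mitochondrial-mass and membrane-permeability phenotypes are per cents of healthy-nucleus cells.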

[1] = 12 h, 1 µM, compound concentration 1 uM
[2] = 12 h, 10 µM, compound concentration 10 uM
[3] = 24 h, 1 µM, compound concentration 1 uM
[4] = 24 h, 10 µM, compound concentration 10 uM
[5] = 48 h, 1 µM, compound concentration 1 uM
[6] = 48 h, 10 µM, compound concentration 10 uM

Cl.Clc1ccc2nsnc2c1NC1=NCCN1 [TIZANIDINE HYDROCHLORIDE]
Population Apoptotic (%) [1]: 50% and 48% | Population Fragmented Nuclei (%) [1]: 10% | Population Healthy Nuclei (%) [1]: 62% | Population Hoechst High Intensity Objects (%) [1]: 0% | Population Membrane Permeable-Phenotype (%) [1]: 4% and 7% | Population Mitochondria Different-Phenotype (%) [1]: 0% | Population Mitotic Cells (%) [1]: 49% and 51% | Population Normal (%) [1]: 100% | Population Pyknosed Nuclei (%) [1]: 26% and 27% | Population Tubulin-Different-Phenotype (%) [1]: 10% and 5% | Total Cell Count [1]: 192 and 172 | Population Apoptotic (%) [2]: 36% | Population Fragmented Nuclei (%) [2]: 16% and 15% | Population Healthy Nuclei (%) [2]: 68% and 70% | Population Hoechst High Intensity Objects (%) [2]: 0% | Population Membrane Permeable-Phenotype (%) [2]: 5% and 3% | Population Mitochondria Different-Phenotype (%) [2]: 3% and 1% | Population Mitotic Cells (%) [2]: 63% | Population Normal (%) [2]: 100% | Population Pyknosed Nuclei (%) [2]: 15% and 13% | Population Tubulin-Different-Phenotype (%) [2]: 14% and 8% | Total Cell Count [2]: 194 and 264 | Population Apoptotic (%) [3]: 67% and 56% | Population Fragmented Nuclei (%) [3]: 9% and 13% | Population Healthy Nuclei (%) [3]: 60% and 57% | Population Hoechst High Intensity Objects (%) [3]: 0% | Population Membrane Permeable-Phenotype (%) [3]: 6% | Population Mitochondria Different-Phenotype (%) [3]: 1% and 0% | Population Mitotic Cells (%) [3]: 32% and 44% | Population Normal (%) [3]: 100% | Population Pyknosed Nuclei (%) [3]: 29% and 28% | Population Tubulin-Different-Phenotype (%) [3]: 14% and 8% | Total Cell Count [3]: 176 and 173 | Population Apoptotic (%) [4]: 71% and 45% | Population Fragmented Nuclei (%) [4]: 12% and 14% | Population Healthy Nuclei (%) [4]: 71% and 72% | Population Hoechst High Intensity Objects (%) [4]: 0% | Population Membrane Permeable-Phenotype (%) [4]: 6% and 4% | Population Mitochondria Different-Phenotype (%) [4]: 3% and 1% | Population Mitotic Cells (%) [4]: 28% and 54% | Population Normal (%) [4]: 100% and 99% | Population Pyknosed Nuclei (%) [4]: 15% and 12% | Population Tubulin-Different-Phenotype (%) [4]: 12% and 8% | Total Cell Count [4]: 182 and 271 | Population Apoptotic (%) [5]: 68% and 59% | Population Fragmented Nuclei (%) [5]: 11% and 15% | Population Healthy Nuclei (%) [5]: 71% and 63% | Population Hoechst High Intensity Objects (%) [5]: 0% | Population Membrane Permeable-Phenotype (%) [5]: 6% and 11% | Population Mitochondria Different-Phenotype (%) [5]: 0% | Population Mitotic Cells (%) [5]: 31% and 40% | Population Normal (%) [5]: 100% and 99% | Population Pyknosed Nuclei (%) [5]: 17% and 20% | Population Tubulin-Different-Phenotype (%) [5]: 12% and 3% | Total Cell Count [5]: 186 and 203 | Population Apoptotic (%) [6]: 72% and 60% | Population Fragmented Nuclei (%) [6]: 13% and 12% | Population Healthy Nuclei (%) [6]: 70% and 78% | Population Hoechst High Intensity Objects (%) [6]: 0% | Population Membrane Permeable-Phenotype (%) [6]: 5% and 2% | Population Mitochondria Different-Phenotype (%) [6]: 0% | Population Mitotic Cells (%) [6]: 27% and 39% | Population Normal (%) [6]: 100% and 99% | Population Pyknosed Nuclei (%) [6]: 15% and 8% | Population Tubulin-Different-Phenotype (%) [6]: 8% and 2% | Total Cell Count [6]: 193 and 260

COC(=O)Nc1nc2c(s1)-c1c(c(-c3cccnc3)nn1-c1ccc(C3(N(C)C)CC3)cc1)CC2.Cl.Cl
Population Apoptotic (%) [1]: 38% and 45% | Population Fragmented Nuclei (%) [1]: 50% and 26% | Population Healthy Nuclei (%) [1]: 40% and 52% | Population Hoechst High Intensity Objects (%) [1]: 0% | Population Membrane Permeable-Phenotype (%) [1]: 5% and 6% | Population Mitochondria Different-Phenotype (%) [1]: 0% | Population Mitotic Cells (%) [1]: 61% and 54% | Population Normal (%) [1]: 99% and 100% | Population Pyknosed Nuclei (%) [1]: 9% and 21% | Population Tubulin-Different-Phenotype (%) [1]: 29% and 31% | Total Cell Count [1]: 378 and 219 | Population Apoptotic (%) [2]: 62% and 41% | Population Fragmented Nuclei (%) [2]: 31% and 34% | Population Healthy Nuclei (%) [2]: 55% and 57% | Population Hoechst High Intensity Objects (%) [2]: 0% | Population Membrane Permeable-Phenotype (%) [2]: 13% and 11% | Population Mitochondria Different-Phenotype (%) [2]: 2% and 4% | Population Mitotic Cells (%) [2]: 37% and 58% | Population Normal (%) [2]: 100% and 99% | Population Pyknosed Nuclei (%) [2]: 12% and 8% | Population Tubulin-Different-Phenotype (%) [2]: 63% and 52% | Total Cell Count [2]: 218 and 427 | Population Apoptotic (%) [3]: 60% and 87% | Population Fragmented Nuclei (%) [3]: 50% and 24% | Population Healthy Nuclei (%) [3]: 42% and 60% | Population Hoechst High Intensity Objects (%) [3]: 0% | Population Membrane Permeable-Phenotype (%) [3]: 4% | Population Mitochondria Different-Phenotype (%) [3]: 2% and 3% | Population Normal (%) [3]: 99% and 100% | Population Pyknosed Nuclei (%) [3]: 6% and 15% | Population Tubulin-Different-Phenotype (%) [3]: 20% and 31% | Total Cell Count [3]: 350 and 202 | Population Apoptotic (%) [4]: 65% and 52% | Population Fragmented Nuclei (%) [4]: 34% and 36% | Population Healthy Nuclei (%) [4]: 55% and 57% | Population Hoechst High Intensity Objects (%) [4]: 0% | Population Membrane Permeable-Phenotype (%) [4]: 11% and 5% | Population Mitochondria Different-Phenotype (%) [4]: 4% and 3% | Population Mitotic Cells (%) [4]: 34% and 48% | Population Normal (%) [4]: 100% and 99% | Population Pyknosed Nuclei (%) [4]: 10% and 5% | Population Tubulin-Different-Phenotype (%) [4]: 53% and 44% | Total Cell Count [4]: 225 and 437 | Population Apoptotic (%) [5]: 52% and 74% | Population Fragmented Nuclei (%) [5]: 51% and 29% | Population Healthy Nuclei (%) [5]: 43% and 56% | Population Hoechst High Intensity Objects (%) [5]: 0% | Population Membrane Permeable-Phenotype (%) [5]: 6% and 5% | Population Mitochondria Different-Phenotype (%) [5]: 2% and 0% | Population Mitotic Cells (%) [5]: 47% and 25% | Population Normal (%) [5]: 99% and 100% | Population Pyknosed Nuclei (%) [5]: 5% and 13% | Population Tubulin-Different-Phenotype (%) [5]: 12% and 21% | Total Cell Count [5]: 339 and 195 | Population Apoptotic (%) [6]: 57% and 73% | Population Fragmented Nuclei (%) [6]: 38% and 39% | Population Healthy Nuclei (%) [6]: 58% and 53% | Population Hoechst High Intensity Objects (%) [6]: 0% | Population Membrane Permeable-Phenotype (%) [6]: 3% and 0% | Population Mitochondria Different-Phenotype (%) [6]: 3% and 1% | Population Mitotic Cells (%) [6]: 42% and 26% | Population Normal (%) [6]: 100% and 99% | Population Pyknosed Nuclei (%) [6]: 3% and 6% | Population Tubulin-Different-Phenotype (%) [6]: 42% and 17% | Total Cell Count [6]: 223 and 418
